CYP2C19 inh: inhibitors of human CYP2C19; inhibition, % at 5 µM; CYP2C19 Supersomes, luciferin-H EGE luminescence, 30 min; hit rate 21% among 96,000; P33261; AID 778;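 active = CYP2C19 inhibition above a set limit at 5 µM in the primary screen, cut at about 50% in these data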
Target sequence (P33261 whole entry, looked up): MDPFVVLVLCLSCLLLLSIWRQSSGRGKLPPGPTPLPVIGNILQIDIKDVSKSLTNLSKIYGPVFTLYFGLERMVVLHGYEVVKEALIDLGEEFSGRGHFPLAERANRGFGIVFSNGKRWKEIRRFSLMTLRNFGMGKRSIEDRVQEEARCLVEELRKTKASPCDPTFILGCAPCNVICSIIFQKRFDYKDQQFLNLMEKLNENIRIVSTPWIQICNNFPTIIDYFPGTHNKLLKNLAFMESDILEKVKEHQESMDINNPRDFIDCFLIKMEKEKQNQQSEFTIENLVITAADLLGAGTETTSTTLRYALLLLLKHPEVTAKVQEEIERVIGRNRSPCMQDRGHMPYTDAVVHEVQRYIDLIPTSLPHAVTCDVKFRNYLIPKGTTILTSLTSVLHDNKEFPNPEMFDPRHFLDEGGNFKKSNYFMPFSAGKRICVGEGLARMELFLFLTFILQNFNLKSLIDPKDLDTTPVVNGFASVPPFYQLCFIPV
CYP2C9 activ: increases human cytochrome P450 2C9 activity; recombinant CYP2C9, luciferin-H conversion, luminescence; active compounds read high; factor 1 = untreated enzyme, 0 = blocked; activation factor at 5 µM; hit rate 1.4% among 96,000; AID 1024;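 active = activation factor of 2 or more for CYP2C9 at a 5 µM dose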
CYP2C9 inhib: human CYP2C9 inhibition. CYP2C9 Supersomes, luciferin-H conversion, luminescence. AID 777. P11712. inhibition, % at 5 µM. hit rate 20% among 96,000;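 active = blocking of liver enzyme CYP2C9 beyond about 50% at 5 µM, limit read from the data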
Rev-RRE block: disrupts HIV-1 Rev binding to RRE RNA. inhibition, % at 8 µM. P05866. AID 704. hit rate 0.79% among 97,000. Rev peptide-RRE RNA binding, FRET;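 active = inhibition above the screen-wide mean plus 3 SD, cut at about 35% in these data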
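System: Cy5-labelled duplex RRE RNA binding fluorescein-labelled HIV Rev peptide; Signal: fluorescein-to-Cy5 FRET, 480 nm excitation; Also added: labelled Rev peptide; Compound: one concentration, 8 µM nominal; Buffer or medium: HEPES pH 7.5 salt buffer with EDTA; Read-out: % inhibition of FRET ratio versus controls; Schedule: 5 min preincubation and 15 min binding, 25 °C.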
Cav3 T inh: human Cav3.2 channel inhibition, primary screen | hit rate 4% among 100,000 | O95180 | B-score at 10 µM | Cav3.2-expressing cells, Fluo-4 calcium fluorescence FDSS; active compounds read low;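 active = single-dose well whose peak fluorescence ratio is a statistical outlier from its plate by either plate-standardised score or position-corrected B-score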
CYP2C19 activ: increases human CYP2C19 enzyme activity; P33261; recombinant CYP2C19, luciferin-H EGE luminescence; active compounds read high; 0 = fully inhibited enzyme, 1 = untreated enzyme; activation factor at 5 µM; 96,000 tested, under 10 active;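 active = activation factor of at least 2 at 5 µM in the primary screen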
Each line names hits and unclear results; the compound was inactive in the other large screens; [ ] = another dose, or the depositor's remark. Hits are enriched below; roughly 27% of the tested compounds scored in any of these assays.

COc1ccc(C2/C(=C(\O)c3cccc(OC)c3)C(=O)C(=O)N2c2ccccn2)cc1 (configuration not stated)	CYP2C9 inhib 69
C=CCn1c(C(C)NC(=O)CCC)nc2ccccc21 (configuration not stated)	none (no result: CYP2C19 inh, CYP2C9 activ, CYP2C9 inhib, CYP2C19 activ)
Cc1ccc(-c2nnn(C(C)C(=O)N3c4ccccc4CCc4ccccc43)n2)cc1 (configuration not stated)	Cav3 T inh -5.26 (no result: CYP2C19 inh, CYP2C9 activ, CYP2C9 inhib, CYP2C19 activ)
Cc1ccc(S(=O)(=O)C2(C(=O)O)CCCC2)cc1C	none
Cc1ccc(C(=O)N2CC3(C(C)C)CN(C(=O)c4ccc(C)cc4)CC(C(C)C)(C2)C3=O)cc1	none (no result: Cav3 T inh)
CCOC(=O)c1c(C)[nH]c(C(=O)COC(=O)CN2C(=O)C3CCCCC3C2=O)c1C (configuration not stated)	none
CCOC(=O)c1cc2c(C)n(-c3ccc(C)cc3)c(C)c2ccc1=O	CYP2C9 inhib 58.9, Cav3 T inh -7.39
COc1nc(NS(=O)(=O)c2ccc(C)cc2)nc(C)c1Cl	CYP2C19 inh 68.0, CYP2C9 inhib 71.0
COc1ccc(OC)c(NC(=O)Cc2coc3cc(C)cc(C)c23)c1	CYP2C19 inh 75, CYP2C9 inhib 55
C[C@@H]1CCC[C@@]2(O[C@@H](CCO)C[C@H](O)[C@H]2O)O1	none (no result: CYP2C19 inh, CYP2C9 activ, CYP2C9 inhib, Rev-RRE block, CYP2C19 activ)
CC(C)(C)n1nnnc1C(c1cccs1)N1CCN(Cc2ccc3c(c2)OCO3)CC1 (configuration not stated)	CYP2C19 inh 53
COc1ccc(NC(=O)CSc2nnc(-c3ccccc3)n2Cc2ccco2)c(OC)c1	CYP2C19 inh 91, CYP2C9 inhib 86
CC(Oc1ccc(-c2ccccc2)c(F)c1)c1ccn(S(=O)(=O)c2ccc(F)cc2)n1 (configuration not stated)	none (no result: CYP2C19 inh, CYP2C9 activ, CYP2C9 inhib, CYP2C19 activ)
CCOc1ccc(OCCOc2ncnc3ccccc23)cc1	none
Cc1csc(NC(=O)CNS(=O)(=O)c2cccs2)n1	none
Cc1cccc2cc(CN(CCN3CCOCC3)C(=O)NCc3ccccc3)c(=O)[nH]c12	none
CC(C)(C)OC(=O)N1CCC(C(=O)N2CCOCC2)CC1	none
CCc1ccccc1NC1=NCC(=O)N1Cc1ccccc1	none
C=CCN(CC=C)S(=O)(=O)c1ccc2nc(NC(=O)C(C)C)sc2c1	CYP2C19 inh 80.8, CYP2C9 inhib 93.4
O=C(Nc1ccccc1)C1=C[C@H](c2coc3ccccc3c2=O)C[C@H](OCCCCO)O1	none (no result: CYP2C19 inh, CYP2C9 activ, CYP2C9 inhib, Rev-RRE block, CYP2C19 activ)
CCn1ncc(Br)c1C(=O)Nc1sc2c(c1C(N)=O)CCC2	none
Cc1ccc2c(c1)N(C(=O)c1ccco1)C(C)(C)c1ssc(=S)c1-2	CYP2C9 inhib 53.8
O=C(O)c1ccc(NC(=S)NC(NC(=O)c2ccco2)C(Cl)(Cl)Cl)cc1 (configuration not stated)	Cav3 T inh -4
COc1ccccc1CNS(=O)(=O)c1ccc2c(c1)oc(=O)n2C	CYP2C19 inh 98, CYP2C9 activ 2.9 (no result: Rev-RRE block)
O=C(CSc1nnc(-c2ccco2)o1)NC1CCCCCC1	CYP2C19 inh 75.3
CCOc1ccc(S(=O)(=O)Nc2ccc(Cl)cn2)c(C)c1C	none
CCOc1ccc2nc(Nc3nc(CSc4nnnn4-c4ccccc4)cc(=O)[nH]3)nc(C)c2c1	CYP2C19 inh 53, CYP2C9 inhib 51
COc1ccc(C2C=C(c3ccc(Br)cc3)Nc3nc(N4C(=O)CCC4=O)nn32)cc1 (configuration not stated)	Rev-RRE block 113[fluorescence artefact?] (no result: Cav3 T inh)
COCCn1c(CNc2ccc(F)cc2)nnc1SCC(=O)Nc1ccc(OC)cc1OC	none
CC(C)OCCCNC(=O)c1c(N)n(/N=C/c2ccccn2)c2nc3ccccc3nc12	none
O=c1[nH][nH]c2nc(C(F)(F)F)cc(C(F)(F)F)c12	none
CSC1=N/C(=C\c2ccccc2)C(=O)N1C	none
Cc1cc(C)n2cc(CSCc3ccco3)nc2n1	CYP2C9 inhib 70
O=[N+]([O-])c1ccc(N2CCN(S(=O)(=O)c3ccc(Cl)cc3)CC2)cc1NCC1CCCO1 (configuration not stated)	none
Cn1c(=O)c2c(nc(CN3CCOCC3)n2CC(O)CO)n(C)c1=O (configuration not stated)	none
Cc1ccc(-c2noc(CCCC(=O)N3CCOCC3)n2)cc1	none (no result: Rev-RRE block)
Cc1ccc(-c2csc3ncnc(Sc4nnc(CN5CCCCCC5=O)o4)c23)cc1	CYP2C19 inh 52, CYP2C9 inhib 83, Cav3 T inh -6.7
CCOC(=O)N1CCN(CC(=O)Nc2ccc(C)c(Br)c2)CC1	CYP2C19 inh 51.1

Screening data deposited in PubChem by several laboratories.
